Results as given in ChEMBL document CHEMBL4364301 (Eur J Med Chem, 2019).
pIC50: −log10 of the molar value.

Key:
Assay type in all cases: functional
DU-145 [1] = experiment: Antiproliferative activity against human DU145 cells assessed as reduction in cell growth incubated for 96 hrs by propidium iodide based 2D monolayer assay; conditions: DU-145, 96 h
Outline: (§1)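 After 24 h recovery, compound in medium or medium alone (control wells) was added at 10 half-log concentrations from 0.0032 to 100 µM, in triplicate, with at most 0.3% DMSO. After 96 h, wells were PBS-washed, stained with 7 µg/ml PI and 0.1% Triton X-100, and fluorescence read at 530/620 nm. IC50 came from a 4-parameter fit, geometric mean.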

CWR22R [2] = experiment: Antiproliferative activity against human 22Rv1 cells assessed as reduction in cell growth incubated for 96 hrs by propidium iodide based 2D monolayer assay; conditions: 22Rv1, 96 h; outline: as §1
LNCaP [3] = experiment: Antiproliferative activity against human LNCAP cells assessed as reduction in cell growth incubated for 96 hrs by propidium iodide based 2D monolayer assay; outline: as §1
VCaP [4] = experiment: Antiproliferative activity against human VCaP cells assessed as reduction in cell growth incubated for 96 hrs by propidium iodide based 2D monolayer assay
Outline: (§2)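 VCaP cells in RPMI 1640 with 10% FCS at 37 °C, 5% CO2, seeded 4,000–20,000 cells/well and left 24 h before dosing. Compounds from DMSO stocks were diluted in half-log steps in medium, 10 concentrations 0.0032–100 μM, triplicate wells, max 0.3% DMSO. After 96 h, cells were washed, stained with 7 μg/ml propidium iodide plus 0.1% Triton X-100 for 1–2 h at room temperature, and fluorescence read at ex 530/em 620 nm.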

VCaP [5] = experiment: Antiproliferative activity against human VCaP cells assessed as T/C value at 3.2 x 10^-3 uM incubated for 96 hrs by propidium iodide based 2D monolayer assay; outline: as §2
VCaP [6] = experiment: Antiproliferative activity against human VCaP cells assessed as T/C value at 1 x 10^-2 uM incubated for 96 hrs by propidium iodide based 2D monolayer assay
Outline: as §1, with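 “Cells were kept in RPMI 1640 with 25 mM HEPES, 10% FCS and gentamicin at 37 °C under 5% CO2, and plated at 4,000-20,000 cells/well. After 24” for “After 24”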

VCaP [7] = experiment: Antiproliferative activity against human VCaP cells assessed as T/C value at 1 x 10^-1 uM incubated for 96 hrs by propidium iodide based 2D monolayer assay
Outline: as §1, with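 “Cells were kept in RPMI 1640 with 25 mM HEPES, 10% FCS and gentamicin at 37 °C under 5% CO2, and plated at 4,000-20,000 cells/well. After 24” for “After 24”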

VCaP [8] = experiment: Antiproliferative activity against human VCaP cells assessed as T/C value at 1 uM incubated for 96 hrs by propidium iodide based 2D monolayer assay
Outline: as §1, with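 “Cells were kept in RPMI 1640 with 25 mM HEPES, 10% FCS and gentamicin at 37 °C under 5% CO2, and plated at 4,000-20,000 cells/well. After 24” for “After 24”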

VCaP [9] = experiment: Antiproliferative activity against human VCaP cells assessed as T/C value at 3.2 uM incubated for 96 hrs by propidium iodide based 2D monolayer assay
Outline: as §1, with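 “Cells were kept in RPMI 1640 with 25 mM HEPES, 10% FCS and gentamicin at 37 °C under 5% CO2, and plated at 4,000-20,000 cells/well. After 24” for “After 24”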

VCaP [10] = experiment: Antiproliferative activity against human VCaP cells assessed as T/C value at 1 x 10^1 uM incubated for 96 hrs by propidium iodide based 2D monolayer assay
Outline: as §1, with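 “Cells were kept in RPMI 1640 with 25 mM HEPES, 10% FCS and gentamicin at 37 °C under 5% CO2, and plated at 4,000-20,000 cells/well. After 24” for “After 24”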

VCaP [11] = experiment: Antiproliferative activity against human VCaP cells assessed as T/C value at 3.2 x 10^1 uM incubated for 96 hrs by propidium iodide based 2D monolayer assay; outline: as §2
VCaP [12] = experiment: Antiproliferative activity against human VCaP cells assessed as T/C value at 1 x 10^2 uM incubated for 96 hrs by propidium iodide based 2D monolayer assay
Outline: as §1, with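 “Cells were kept in RPMI 1640 with 25 mM HEPES, 10% FCS and gentamicin at 37 °C under 5% CO2, and plated at 4,000-20,000 cells/well. After 24” for “After 24”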

LNCaP [13] = experiment: Antiproliferative activity against human LNCAP cells assessed as T/C value at 3.2 x 10^-3 uM incubated for 96 hrs by propidium iodide based 2D monolayer assay
Outline: as §1, with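 “Cells were kept in RPMI 1640 with 25 mM HEPES, 10% FCS and gentamicin at 37 °C under 5% CO2, and plated at 4,000-20,000 cells/well. After 24” for “After 24”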

LNCaP [14] = experiment: Antiproliferative activity against human LNCAP cells assessed as T/C value at 1 x 10^-2 uM incubated for 96 hrs by propidium iodide based 2D monolayer assay
Outline: as §1, with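 “Cells were kept in RPMI 1640 with 25 mM HEPES, 10% FCS and gentamicin at 37 °C under 5% CO2, and plated at 4,000-20,000 cells/well. After 24” for “After 24”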

LNCaP [15] = experiment: Antiproliferative activity against human LNCAP cells assessed as T/C value at 3.2 x 10^-2 uM incubated for 96 hrs by propidium iodide based 2D monolayer assay
Outline: as §1, with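 “Cells were kept in RPMI 1640 with 25 mM HEPES, 10% FCS and gentamicin at 37 °C under 5% CO2, and plated at 4,000-20,000 cells/well. After 24” for “After 24”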

LNCaP [16] = experiment: Antiproliferative activity against human LNCAP cells assessed as T/C value at 1 x 10^-1 uM incubated for 96 hrs by propidium iodide based 2D monolayer assay
Outline: as §1, with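 “Cells were kept in RPMI 1640 with 25 mM HEPES, 10% FCS and gentamicin at 37 °C under 5% CO2, and plated at 4,000-20,000 cells/well. After 24” for “After 24”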

LNCaP [17] = experiment: Antiproliferative activity against human LNCAP cells assessed as T/C value at 1 uM incubated for 96 hrs by propidium iodide based 2D monolayer assay
Outline: as §1, with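 “Cells were kept in RPMI 1640 with 25 mM HEPES, 10% FCS and gentamicin at 37 °C under 5% CO2, and plated at 4,000-20,000 cells/well. After 24” for “After 24”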

LNCaP [18] = experiment: Antiproliferative activity against human LNCAP cells assessed as T/C value at 3.2 uM incubated for 96 hrs by propidium iodide based 2D monolayer assay
Outline: as §1, with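 “Cells were kept in RPMI 1640 with 25 mM HEPES, 10% FCS and gentamicin at 37 °C under 5% CO2, and plated at 4,000-20,000 cells/well. After 24” for “After 24”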

LNCaP [19] = experiment: Antiproliferative activity against human LNCAP cells assessed as T/C value at 3.2 x 10^1 uM incubated for 96 hrs by propidium iodide based 2D monolayer assay
Outline: as §1, with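 “Cells were kept in RPMI 1640 with 25 mM HEPES, 10% FCS and gentamicin at 37 °C under 5% CO2, and plated at 4,000-20,000 cells/well. After 24” for “After 24”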

LNCaP [20] = experiment: Antiproliferative activity against human LNCAP cells assessed as T/C value at 1 x 10^2 uM incubated for 96 hrs by propidium iodide based 2D monolayer assay
Outline: as §1, with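 “Cells were kept in RPMI 1640 with 25 mM HEPES, 10% FCS and gentamicin at 37 °C under 5% CO2, and plated at 4,000-20,000 cells/well. After 24” for “After 24”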

CWR22R [21] = experiment: Antiproliferative activity against human 22Rv1 cells assessed as T/C value at 3.2 x 10^-2 uM incubated for 96 hrs by propidium iodide based 2D monolayer assay
Outline: as §1, with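 “Cells were kept in RPMI 1640 with 25 mM HEPES, 10% FCS and gentamicin at 37 °C under 5% CO2, and plated at 4,000-20,000 cells/well. After 24” for “After 24”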

CWR22R [22] = experiment: Antiproliferative activity against human 22Rv1 cells assessed as T/C value at 1 x 10^-1 uM incubated for 96 hrs by propidium iodide based 2D monolayer assay
Outline: as §1, with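 “Cells were kept in RPMI 1640 with 25 mM HEPES, 10% FCS and gentamicin at 37 °C under 5% CO2, and plated at 4,000-20,000 cells/well. After 24” for “After 24”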

CWR22R [23] = experiment: Antiproliferative activity against human 22Rv1 cells assessed as T/C value at 3.2 x 10^-1 uM incubated for 96 hrs by propidium iodide based 2D monolayer assay
Outline: as §1, with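 “Cells were kept in RPMI 1640 with 25 mM HEPES, 10% FCS and gentamicin at 37 °C under 5% CO2, and plated at 4,000-20,000 cells/well. After 24” for “After 24”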

CWR22R [24] = experiment: Antiproliferative activity against human 22Rv1 cells assessed as T/C value at 1 uM incubated for 96 hrs by propidium iodide based 2D monolayer assay
Outline: as §1, with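 “Cells were kept in RPMI 1640 with 25 mM HEPES, 10% FCS and gentamicin at 37 °C under 5% CO2, and plated at 4,000-20,000 cells/well. After 24” for “After 24”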

CWR22R [25] = experiment: Antiproliferative activity against human 22Rv1 cells assessed as T/C value at 1 x 10^2 uM incubated for 96 hrs by propidium iodide based 2D monolayer assay
Outline: as §1, with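 “Cells were kept in RPMI 1640 with 25 mM HEPES, 10% FCS and gentamicin at 37 °C under 5% CO2, and plated at 4,000-20,000 cells/well. After 24” for “After 24”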

DU-145 [26] = experiment: Antiproliferative activity against human DU145 cells assessed as T/C value at 3.2 x 10^-3 uM incubated for 96 hrs by propidium iodide based 2D monolayer assay; outline: as §1
DU-145 [27] = experiment: Antiproliferative activity against human DU145 cells assessed as T/C value at 3.2 x 10^-2 uM incubated for 96 hrs by propidium iodide based 2D monolayer assay; outline: as §1
DU-145 [28] = experiment: Antiproliferative activity against human DU145 cells assessed as T/C value at 1 uM incubated for 96 hrs by propidium iodide based 2D monolayer assay; outline: as §1
DU-145 [29] = experiment: Antiproliferative activity against human DU145 cells assessed as T/C value at 3.2 uM incubated for 96 hrs by propidium iodide based 2D monolayer assay
Outline: as §1, with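 “Cells were kept in RPMI 1640 with 25 mM HEPES, 10% FCS and gentamicin at 37 °C under 5% CO2, and plated at 4,000-20,000 cells/well. After 24” for “After 24”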

DU-145 [30] = experiment: Antiproliferative activity against human DU145 cells assessed as T/C value at 1 x 10^1 uM incubated for 96 hrs by propidium iodide based 2D monolayer assay; outline: as §1
DU-145 [31] = experiment: Antiproliferative activity against human DU145 cells assessed as T/C value at 3.2 x 10^1 uM incubated for 96 hrs by propidium iodide based 2D monolayer assay
Outline: as §1, with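 “Cells were kept in RPMI 1640 with 25 mM HEPES, 10% FCS and gentamicin at 37 °C under 5% CO2, and plated at 4,000-20,000 cells/well. After 24” for “After 24”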

DU-145 [32] = experiment: Antiproliferative activity against human DU145 cells assessed as T/C value at 1 x 10^2 uM incubated for 96 hrs by propidium iodide based 2D monolayer assay
Outline: as §1, with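 “Cells were kept in RPMI 1640 with 25 mM HEPES, 10% FCS and gentamicin at 37 °C under 5% CO2, and plated at 4,000-20,000 cells/well. After 24” for “After 24”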

CC(O)(COc1cc(C(F)(F)F)cc(C(F)(F)F)c1)C(=O)Nc1cccc(S(F)(F)(F)(F)F)c1 (racemic)
pIC50 (DU-145 [1]): 5.03 | IC70 (DU-145 [1]): 9.59 µM | pIC50 (CWR22R [2]): 5.19 | IC70 (CWR22R [2]): 7.75 µM | pIC50 (LNCaP [3]): 5.55 | IC70 (LNCaP [3]): 3 µM | pIC50 (VCaP [4]): 5.55 | IC70 (VCaP [4]): 3.24 µM | T/C (VCaP [5]): 97% | T/C (VCaP [6]): 87% | T/C (VCaP [7]): 78% | T/C (VCaP [8]): 94% | T/C (VCaP [9]): 33% | T/C (VCaP [10]): 37% | T/C (VCaP [11]): 4% | T/C (VCaP [12]): 7% | T/C (LNCaP [13]): 89% | T/C (LNCaP [14]): 96% | T/C (LNCaP [15]): 74% | T/C (LNCaP [16]): 76% | T/C (LNCaP [17]): 101% | T/C (LNCaP [18]): 17% | T/C (LNCaP [19]): 1% | T/C (LNCaP [20]): 2% | T/C (CWR22R [21]): 110% | T/C (CWR22R [22]): 106% | T/C (CWR22R [23]): 105% | T/C (CWR22R [24]): 102% | T/C (CWR22R [25]): 2% | T/C (DU-145 [26]): 107% | T/C (DU-145 [27]): 114% | T/C (DU-145 [28]): 123% | T/C (DU-145 [29]): 115% | T/C (DU-145 [30]): 12% | T/C (DU-145 [31]): 5% | T/C (DU-145 [32]): 0%
